According to ChEMBL document CHEMBL3870302, “Computer-aided identification, synthesis and evaluation of substituted thienopyrimidines as novel inhibitors of HCV replication” (Eur J Med Chem, 2016):

Assays:
[1] = Cytotoxicity against human HuH5.2 cells assessed as reduction in metabolic activity after 72 hrs by MTS assay; assay type: toxicity, cell-based, Huh-5-2; details: HuH5.2 cells
Procedure, shortened: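 Run in parallel with the replicon assay: Huh 5-2 replicon cells, 6 500 cells/well, compound series for 72 h at 37 °C, 5% CO2. Medium then replaced with 5% MTS in phenol red-free medium for 1.5 h. Absorbance at 498 nm expressed as % untreated cells; CC50 from dose-response curve as 50% reduction in metabolic activity, mean of ≥2 experiments.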

[2] = Selectivity index, ratio of CC50 for human HuH5.2 cells to EC50 for hepatitis C virus genotype 1b infected in human HuH5.2 cells; assay type: toxicity, cell-based; details: HuH5.2 cells, read-out: Ratio CC50/EC50
Procedure, shortened: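 Ratio of CC50 (MTS metabolic read-out, 72 h) to EC50 (replicon luciferase read-out, 72 h), both measured in parallel on Huh 5-2 genotype 1b replicon cells.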

[3] = test system: Hepatitis C virus; test: Antiviral activity against Hepatitis C virus genotype 1b infected in human HuH5.2 cells after 72 hrs by luciferase reporter gene assay; assay type: functional, cell-based, Hepacivirus hominis
Procedure, shortened: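 Huh 5-2 cells with genotype 1b I389luc-ubi-neo/NS3-3'/5.1 subgenomic replicon, seeded 6 500 cells/well in DMEM/10% FCS without Geneticin, overnight 37 °C. Compound (DMSO stock diluted in medium) in 1:5 four-step or 1:2 eight-step series, 72 h. Cells PBS-washed, lysed 5 min, luciferase luminescence read, converted to % untreated control; EC50 from dose-response curve, mean of ≥2 independent experiments.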

[4] = Hepatitis C virus, genotype 1b, Huh-5-2, 72 h

Structure (SMILES) | EC50 [3, 4] [µM] | EC90 [3, 4] [µM] | EC50 [3] [µM] | EC90 [3] [µM] | CC50 at 72 h [1] [µM] | selectivity ratio [2]
CCOc1cc(C)c(S(=O)(=O)N2CCN(Cc3ccc4c(c3)OCO4)CC2)cc1C | 34.5 |  |  |  | > 116 | > 3.4
O=C(/C=C(/C(=O)O)c1ccccc1)Nc1ccc(N2CCN(CCO)CC2)cc1 | 65 |  |  |  | > 126 | > 0.19
O=C(Nc1ccc(S(=O)(=O)O)c2ccccc12)c1ccc(C(=O)Nc2ccc(S(=O)(=O)O)c3ccccc23)cc1 | > 86 | > 86 |  |  | > 86 | 
O=S(=O)(Nc1ccc(O)c(Sc2ncn[nH]2)c1)c1cccc2ccccc12 | 42.2 |  |  |  | > 126 | > 2.9
C/C(=N/Nc1ncnc2sccc12)c1cnccn1 | 5.04 | 1.79 |  |  | 9.01 | 1.8
CCC[C@H](NC(=O)[C@@H]1[C@H]2CCC[C@H]2CN1C(=O)[C@@H](NC(=O)[C@@H](NC(=O)c1cnccn1)C1CCCCC1)C(C)(C)C)C(=O)C(=O)NC1CC1 [TELAPREVIR] | 0.8 |  |  |  |  | 58.8
O=C(CCN1C(=O)c2cccc3cccc(c23)C1=O)N1CCN(Cc2ccc3c(c2)OCO3)CC1 | 32 |  |  |  | > 106 | > 3.3
Cc1cc(O)cc(O)c1/C=N/NC(=O)COc1ccc2ccccc2c1 | 1.9 |  |  |  | 51.9 | 27.3
CCOc1cc(C2C(C(=O)OC)=C(C)NC3=C2C(=O)CC(c2ccc(OC)c(OC)c2)C3)ccc1O (stereo not given) | 36 |  |  |  | > 101 | > 2.8
CCOc1ccc2sc(NS(=O)(=O)c3ccc(OC)c(OC)c3)nc2c1 | > 127 | > 127 |  |  | > 127 | 
COc1ccc(C(N)=O)cc1NS(=O)(=O)c1cccc2cccnc12 | > 140 | > 140 |  |  | > 140 | 
COc1cccc(C2=Nn3c(CN4CCC(C)CC4)nnc3SC2)c1 | 130 | > 139 |  |  | > 139 | > 1.1
CCOc1cccc(C(=O)Nc2cc(C(=O)OC)ccc2N2CCN(CC)CC2)c1 | 38.9 |  |  |  | 61.7 | 1.6
COc1ccc(/C(C)=N/NC(=O)c2cc(O)cc(O)c2)c(OC)c1 | > 151 | > 151 |  |  | > 151 | 
COc1ccc(-c2c(C#N)c(SCC(N)=O)nc3c2CCCC3)cc1 | 130 | > 142 |  |  | > 142 | > 1.1
COC(=O)c1ccc(N2C(=O)CC(S/C(=N\c3ccccc3)NCc3ccc4c(c3)OCO4)C2=O)cc1 (stereo not given) | 12.8 |  |  |  | 62.6 | 4.9
O=C(N/N=C\c1cccnc1)c1cc(-c2ccc3c(c2)OCO3)n[nH]1 | > 149 | > 149 |  |  | > 149 | 
CC(=O)Nc1ccc(/C=C2\C=C(C(O)c3ccc(NC(C)=O)cc3)c3ccccc32)cc1 (stereo not given) | 21.5 |  |  |  | 48.8 | 2.3
COc1cc2nc(CN3CCC(C(N)=O)CC3)[nH]c(=O)c2cc1OC | > 144 | > 144 |  |  | > 144 | 

Now from value to molecule, other results behind:

EC50 [3, 4] [µM] | EC90 [3, 4] [µM] | EC50 [3] [µM] | EC90 [3] [µM] | Structure (SMILES) | CC50 at 72 h [1] [µM] | selectivity ratio [2]
79.4 | > 103 |  |  | C/C(=N\Nc1ncnc2sc3c(c12)CCCC3)c1cccnc1 | > 309 | > 3.9
0.17 |  |  |  | C/C(=N/Nc1ncnc2sc(Cl)c(C)c12)c1ccccc1O | > 9.01 | > 56.1
2.75 | 9.4 |  |  | O=C(NNc1ncnc2sccc12)c1cc(O)ccc1O | > 165 | > 60
23.1 | 47.4 |  |  | NNc1ncnc2sc3c(c12)CCCC3 | 247 | 10.7
403 | > 443 |  |  | C/C(=N\Nc1ncnc2sc3c(c12)CCCC3)c1cccc(O)c1 | > 443 | > 1.1
53.6 |  |  |  | COc1ccc(OC)c(/C(C)=N/Nc2ncnc3sc4c(c23)CCCC4)c1 | 98.5 | 1.8
1.1 | 3.48 |  |  | C/C(=N\Nc1ncnc2sc3c(c12)CCCC3)c1ccccn1 | 7.59 | 6.9
199 |  |  |  | O=C(NNc1ncnc2sc3c(c12)CCCC3)c1ccco1 | 230 | 1.2
17.8 | 17.6 |  |  | C/C(=N\Nc1ncnc2sc3c(c12)CCC3)c1cc(O)ccc1O | > 367 | > 20.6
0.415 | 0.858 |  |  | C/C(=N\Nc1ncnc2sc3ccccc3c12)c1cnccn1 | 1.99 | 6.4
12 | > 38.8 |  |  | O=C(NNc1ncnc2sccc12)c1ccccc1O | > 349 | > 27
9.41 | 55.1 |  |  | C/C(=N\Nc1ncnc2sc3c(c12)CCCC3)c1cc(Cl)ccc1Cl | > 256 | > 27.2
115 | > 94.6 |  |  | C/C(=N\Nc1nc(C)nc2sc3c(c12)CCCC3)c1ccccc1O | > 284 | > 2.5
210 | > 220 |  |  | O=C(NNc1ncnc2sc3c(c12)CCCC3)c1cccc(O)c1 | > 294 | > 1.4
0.077 | 0.32 |  |  | Cc1nc(NNC(=O)c2ccccn2)c2c3c(sc2n1)CCCC3 | > 2.95 | > 38.1
0.0945 | < 0.256 |  |  | O=C(NNc1ncnc2sc3c(c12)CCC3)c1cnccn1 | 2.97 | 31.4
33.6 | > 310 |  |  | C/C(=N\Nc1ncnc2sc3c(c12)CCCC3)c1ccccc1 | 53.4 | 1.6
0.384 | < 1.28 |  |  | C/C(=N/Nc1ncnc2sc(C)c(C)c12)c1ccccc1O | 93.6 | 244
0.688 | < 0.839 |  |  | C/C(=N/Nc1ncnc2sc3c(c12)CCC3)c1cnccn1 | 1.12 | 1.6
0.832 | 1.6 |  |  | O=C(NNc1ncnc2sc3ccccc3c12)c1ccccc1O | 108 | 130
18.2 |  |  |  | C/C(=N\Nc1ncnc2sc3c(c12)CCCC3)c1ccco1 | 58.9 | 3.2
31.1 |  |  |  | O=C(NNc1ncnc2sc3c(c12)CCCC3)c1cccs1 | 36.7 | 1.2
 |  | < 2.2 | 135 | C/C(=N\Nc1ncnc2sc3c(c12)CCCC3)c1cc(O)ccc1O (stereo in doubt; form 2) | > 282 | > 128
147 |  |  |  | O=C(NNc1ncnc2sc3c(c12)CCCC3)c1ccc[nH]1 | 160 | 1.1
128 | > 307 |  |  | O=C(NNc1ncnc2sc3c(c12)CCCC3)c1cccnc1 | > 307 | > 2.4
0.461 | 1.01 |  |  | O=C(NNc1ncnc2sc3ccccc3c12)c1ccccn1 | 1.54 | 3.3
> 295 | > 295 |  |  | C/C(=N\Nc1ncnc2sc3c(c12)CCCC3)c1ccc(O)cc1 | > 295 | 
